Laboratory results: paper PMC9530962 (Redox Biology, 2022)
Where two headings read alike, the source gives them in different places. One block for each compound: values may come before it.

Key:
[1] = assay type: in vivo, SD rats
Summary of the method: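 Male SD rats (8 weeks, 200 ± 20 g) were acclimated for 1 week. Each rat got one intragastric dose of AAI, alone or with lycopene; controls were n = 6. Three rats were killed at each time point: 0.25, 0.5, 1, 2, 4, 8, 12, 24 and 48 h. Kidney (0.3–1 g) was homogenized in normal saline at 1:3 (w:v), and AAI was measured by HPLC.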

[2] = test system: C57BL/6 mice with renal injury induced by aristolochic acid exposure; assay: AAN mouse model: body weight, kidney coefficient, HE/PAS histopathology; assay type: in vivo
Summary of the method: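 Male SPF C57BL/6 mice (6 weeks, 18–20 g) were acclimated for 1 week, then split into 5 groups (n = 6). Dosing was intragastric for 28 days, with vehicle 0.5% CMC. AAI 10 mg/kg/day was given at 13:00, and LYC 5 or 20 mg/kg/day at 08:00. Mice were killed 24 h after the last dose. Kidney coefficient = kidney/body weight. Kidney sections were stained with HE, PAS and Masson and scored for histopathology and tubular injury.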

[3] = test system: C57BL/6 mice with renal injury induced by aristolochic acid exposure; assay: Renal function, kidney injury markers and oxidative stress markers in AAN mice; assay type: in vivo; details: for Cr and BUN levels in the serum: mice
Summary of the method: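 C57BL/6 AAN model: AAI 10 mg/kg/day intragastric for 28 days, with LYC 5 or 20 mg/kg/day given separately. Blood was taken 24 h after the last dose and centrifuged at room temperature for serum. Serum creatinine and BUN were measured with commercial kits, and serum KIM-1 and NGAL by ELISA. MDA, SOD, T-AOC and GSH-PX were measured with commercial kits.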

[4] = test system: C57BL/6 mice with renal injury induced by aristolochic acid exposure; assay type: in vivo
NRK52E cytotoxicity = assay type: cell-based; details: rat, NRK52E renal tubular epithelial cells
Summary of the method: (§1)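 NRK52E rat tubular epithelial cells were seeded at 8000 cells/well. Treatment was 24 h with AAI (0–80 μM) or LYC (0–40 μM), or AAI 40 μM with LYC 5 or 10 μM; drug went in by medium change at 40–50% density. CCK-8 (10% in serum-free DMEM) was added for 2 h at 37 °C and A450 read. Viability % = (OD sample − OD blank)/(OD control − OD blank) × 100. Morphology and confluence were viewed by light microscopy.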

NRK52E cells [5] = assay: NRK52E cytotoxicity; assay type: cell-based; details: NRK52E
Summary of the method: as §1

[6] = test system: Nrf2-HO-1 antioxidant pathway; assay type: cell-based; details: NRK52E
[7] = test system: TNF-α/NF-κB signaling pathway; assay type: cell-based; details: NRK52E
NRK52E cells [8] = assay type: cell-based
Aristolochic lactam = assay type: in vivo; details: rats, after oral gavage of AAI
[9] = HPLC determination of lycopene content in rat kidney after oral gavage; assay type: in vivo, SD rats; details: rats
Summary of the method: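 Rats (male SD) got one intragastric dose of AAI plus lycopene, and three were killed per time point (0.25–48 h). For each sample, 0.5 g kidney was homogenized with 1 ml saline. Protein in 100 μL homogenate was precipitated with 100 μL absolute ethanol, then 200 μL n-hexane (0.01% BHT) was added. HPLC used a C18 column (150 × 4.6 mm, 5 μm) with methanol:acetonitrile:dichloromethane 50:33:17, detection at 472 nm, 25 °C.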

[10] = test system: Nrf2 antioxidant system, NF-κB signaling pathway and apoptosis-related genes in kidney; assay: Nrf2 system, NF-κB pathway and apoptosis gene expression in kidneys of AAN mice; assay type: in vivo, C57BL/6 mice
[11] = oral gavage of lycopene; ref Previous studies; cited from earlier work
[12] = mice, AAN group (AAI 10 mg/kg/day, 28 days)

Compound: COc1cccc2c1cc([N+](=O)[O-])c1c(C(=O)O)cc3c(c12)OCO3 [AAI, Aristolochic acid A]
AA-I contents in kidney ([1]; rats, Group AAI + LYC, 15min after intragastric administration): 0
AA-I contents in kidney ([1]; rats, Group AAI + LYC, 30min): 7.955 ± 0.8107
AA-I contents in kidney ([1]; rats, Group AAI + LYC, 1h): 0
AA-I contents in kidney ([1]; rats, Group AAI + LYC, 2h): 1.516 ± 0.1493
AA-I contents in kidney ([1]; rats, Group AAI + LYC, 4h): 0
AA-I contents in kidney ([1]; rats, Group AAI + LYC, 8h): 0
AA-I contents in kidney ([1]; rats, Group AAI + LYC, 12h): 0
AA-I contents in kidney ([1]; rats, Group AAI + LYC, 24h): 0
AA-I contents in kidney ([1]; rats, Group AAI + LYC, 48h): 0
AA-I contents in kidney ([1]; rats, Group AAI, 15min after intragastric administration): 0
AA-I contents in kidney ([1]; rats, Group AAI, 30min): 8.546 ± 1.478
AA-I contents in kidney ([1]; rats, Group AAI, 1h): 0
AA-I contents in kidney ([1]; rats, Group AAI, 2h): 1.616 ± 0.04743
AA-I contents in kidney ([1]; rats, Group AAI, 4h): 0
AA-I contents in kidney ([1]; rats, Group AAI, 8h): 0
AA-I contents in kidney ([1]; rats, Group AAI, 12h): 0
AA-I contents in kidney ([1]; rats, Group AAI, 24h): 0
AA-I contents in kidney ([1]; rats, Group AAI, 48h): 0
time after feeding at which AAI has been metabolized completely in the kidney ([1]; rats, oral gavage of AAI): 2 h
contents of CR and BUN in the serum (preliminary experiment) ([2]; mice, AAI 10 mg/kg/day, vs normal control): significantly increased
body weight [2, 12]: significantly reduced
scores of renal histopathology and tubular injury [2, 12]: significantly increased
renal index ([2]; mice, AAN group (AAI 10 mg/kg/day, 28 days) vs control): significantly lower
Cr and BUN levels in the serum ([3]; AAN group vs control): significantly higher
renal interstitium fibrosis (MASSON staining) ([4]; mice, AAN group vs control): severely fibrotic
expression of IL-12 in the kidneys ([4]; model mice vs control): decreased
expression of TNF-α, IL-6, IL-10 in the kidneys ([4]; model mice vs control): increased
viability at 24 h, 40 μM (NRK52E cytotoxicity): 60%
degree of cell fusion (NRK52E cells [5]; AAI group, light microscopy): about 50%
expression of Nrf2, Keap-1, HO-1, NQO1, GSH-PX, and SOD ([6]; AAI exposure vs control): decreased
content of ROS ([6]; AAI group vs control): increased
expression of NF-κB-p65, TNF-α, and IL-6 ([7]; AAI group vs control): increased
NF-κB-P65 nuclear expression ([7]; AAI group, immunofluorescence): significantly increased
number of apoptotic cells (early and late) (NRK52E cells [8]; AAI group vs control, flow cytometry): significantly increased

Compound: CC(=O)O[C@@H]1CC[C@@]2(C)[C@@H](CC[C@]3(C)[C@@H]2C(=O)C=C2[C@@H]4[C@@H](C)[C@H](C)CC[C@]4(C)CC[C@]23C)[C@@]1(C)C(=O)O [AKBA, Acetyl-11-keto-β-boswellic acid]
content of ROS in the cells ([6]; AKBA 40 μM, AAI 40 μM): decreased
expression of Nrf2, keap-1, HO-1, NQO1 ([6]; AKBA 40 μM, AAI 40 μM): increased
expression of Bcl-2 ([7]; AKBA 40 μM, AAI 40 μM): increased
expression of NF-κB, TNF-α, Bax, Cleaved-Caspase3 ([7]; AKBA 40 μM, AAI 40 μM): decreased

accumulation of ALI in the kidney after 2 h (Aristolochic lactam): no accumulation
Compound: COc1cccc2c1cc1c3c(cc4c(c32)OCO4)C(=O)N1 [ALI, Aristolochic lactam]

content of AAI in the kidney of rats fed with lycopene compared with AAI alone ([1]; AAI + lycopene vs AAI alone): no significant difference
time of highest lycopene content in the kidney [9]: 6 h
lycopene content in the kidney after 24 h ([9]; 24 h): ~0
Compound: CC(C)=CCC/C(C)=C/C=C/C(C)=C/C=C/C(C)=C/C=C/C=C(C)/C=C/C=C(C)/C=C/C=C(\C)CCC=C(C)C [Lycopene]
damaged renal tissue (HE and PAS staining) ([2]; AAN mice after lycopene intervention): significant improvement
body weight ([2]; AAN mice, AL20 group (LYC 20 mg/kg/d + AAI 10 mg/kg/day, 28 days)): increased
renal tubular structure (HE and PAS staining) ([2]; mice, LYC group (LYC 20 mg/kg/d alone)): intact without signs of lesions
expression of AAI-induced lipid peroxidation product (MDA) ([3]; AAN mice): significantly decreased
expression of antioxidant enzyme systems (T-AOC, SOD, and GSH-PX) ([3]; AAN mice): increased
expression levels of KIM-1 and NGAL induced by AAI ([3]; AAN mice, serum, ELISA): significantly reduced
Cr and BUN levels in the serum ([3]; LYC group): significantly lower
degree of renal fibrosis (MASSON staining) ([4]; AAN mice after LYC intervention): alleviated
expression of TNF-α, IL-6, IL-10 and IL-12 in the kidneys ([4]; AAN mice, LYC 5 and 20 mg/kg/d, Western-blot, RT-PCR, ELISA): reversed the expression of these genes in a dose-dependent manner
cell viability (NRK52E cells [5]; LYC 5 μM, 10 μM together with AAI, 24 h, dose-dependent): increased
Nrf2 intranuclear expression ([6]; AAI plus LYC intervention, dose-dependent): significant increase
content of ROS ([6]; AAI plus LYC intervention, dose-dependent, DCFH-DA): significant decrease
NF-κB-P65 nuclear expression ([7]; AAI plus LYC intervention, immunofluorescence): significantly decreased
expression of NF-κB-p65, TNF-α, IL-6, IkB and IL-12 ([7]; AAI plus LYC treatment): reversed the expression of these proteins
expression of IL-1β in the cells ([7]; LYC treatment vs AAI group, immunofluorescence): significantly decreased
expression of Bax, Cleaved-Caspase3, Cleaved-Caspase9, Bcl-2, Caspase-3, and Caspase-9 (NRK52E cells [8]; AAI plus LYC intervention, Western-blot and RT-PCR): reversed the expression of these proteins
number of apoptotic cells (NRK52E cells [8]; AAI plus LYC intervention, flow cytometry): significantly decreased
cellular mitochondrial damage (NRK52E cells [8]; AAI plus LYC intervention, transmission electron microscopy): significantly reduced
expression of NF-κB-p65, TNF-α, IL-6, IL-10, IL-1β, IκB and IL-12 in the kidney ([10]; LYC intervention): reversed the expression of these genes in a dose-dependent manner
Nrf2, Keap-1, HO-1, NQO1, GSH-PX and SOD expression in the kidneys ([10]; lycopene treatment): reversed the expression of these proteins
time at which lycopene is most abundant in the kidney [11]: 6 to 8 h

Compound: Cc1ccccc1C(=O)N1CCc2cc(-c3nc(NC(=O)Cc4ccc5c(c4)OCO5)sc3C)ccc21 [ML385]
effect of LYC on NF-κB, TNF-α, Bax, Cleaved-Caspase-3 and BCL-2 expression when ML385 was added ([7]; ML385 5 μM, AAI 40 μM, LYC): significantly reduced or even ineffective
effect of LYC on apoptosis (DAPI staining) after the addition of ML385 (NRK52E cells [8]; AAI, LYC, ML385): the effect of LYC was inhibited
